Experimental data from ChEMBL document CHEMBL1122329, “Synthesis and antianxiety activity of (omega-piperazinylalkoxy)indan derivatives” (J Med Chem, 1983).

Key:
Mus musculus [1] = experiment: Anti-fighting potency against foot shock induced fighting behavior in mice expressed as % inhibition at 25 mg/kg peroral administration; format: functional; conditions: route oral
Mus musculus [2] = experiment: Anti-morphine activity against morphine-induced Straub''s tail reaction in mice expressed as % inhibition at 25 mg/kg peroral administration; format: functional; conditions: route oral
Outline: (§1)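 Six mice per group received test compounds orally 1 h before morphine (20 mg/kg ip). Straub's tail reaction was scored as the index of morphine's CNS stimulant action.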

Mus musculus [3] = experiment: Antifighting potency against the foot shock induced fighting behavior in mice on peroral administration; format: functional; conditions: po
Mus musculus [4] = experiment: Anti-morphine activity against the morphine-induced Straub's tail reaction in mice on peroral administration; format: functional; conditions: po
Outline: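 Mice, six per group, dosed orally with test compound 1 h before morphine (20 mg/kg ip); Straub's tail reaction scored as index of morphine CNS stimulation.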

Mus musculus [5] = experiment: Evaluated for hypothermic activity in mice at 30 mg/kg on peroral administration; format: functional; conditions: route oral
Outline: (§2)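 Six mice per group were dosed orally 1 h before testing. Rectal temperature was read with an electronic thermometer. Results are given as degrees of hypothermia (Δt °C) versus an untreated group.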

Rattus norvegicus [6] = experiment: Evaluated for neuroleptic-like property using anti-methamphetamine test in rats on peroral administration; format: functional; conditions: po
Outline: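 Groups of six rats were dosed orally, then given methamphetamine 5 mg/kg ip 1 h later. Stereotypy was scored 0–4: sleep/eyes closed 0, motionless/eyes open 1, moving around cage 2, sniffing 3, continuous licking or gnawing 4. ED50 was the dose halving mean score versus controls, with 95% confidence limits.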

Mus musculus [7] = experiment: Cataleptogenic action in mice on peroral administration; format: functional; conditions: po
Outline: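 Six mice per group were dosed orally 1 h before testing. Forepaws were placed on a horizontal steel bar to force an abnormal posture. Holding the posture over 30 s counted as catalepsy. ED50 was the dose giving catalepsy in 50% of animals, with 95% confidence limits.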

Mus musculus [8] = experiment: Evaluated for muscle-relaxant action in mice on peroral administration; format: functional; conditions: po
Outline: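 Traction test: mice, eight per group, dosed orally; 1 h later forepaws placed on horizontal wire bar 30 cm high; failure to bring hind feet onto wire within 5 s counted as muscle relaxation.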

[9] = Toxicity on peroral administration to mice; format: organism-based; conditions: mouse, in vivo, po
Outline: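 Oral dosing to mice, eight per group; LD50 calculated by Litchfield-Wilcoxon method.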

Rattus norvegicus [10] = experiment: Evaluated for neuroleptic-like property using open-field test in rats(increase in ambulation at 3 to 20 mg/kg on peroral administration; value may range from 7.3 to 13.9; format: functional; conditions: dose mg/kg 3-20, route oral
Mus musculus [11] = experiment: Evaluated for hypothermic activity in mice at 30 mg/kgo n peroral administration; format: functional; conditions: dose 30 mg/kg; route oral; outline: as §2
[12] = Ratio of muscle relaxant action to antifighting effect; format: functional
Outline: (§3)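 Muscle relaxation was measured by traction test in mice (eight per group), 1 h after oral dosing. Forepaws were placed on a horizontal wire bar 30 cm high. Failure to bring the hind feet onto the wire within 5 s counted as relaxation. This action was set in ratio with the antifighting effect.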

Rattus norvegicus [13] = experiment: Evaluated for neuroleptic-like property using open-field test in rats(increase in ambulation at 3 to 20 mg/kg) on peroral administration; value may range from 8.4 to 17.0; format: functional; conditions: dose mg/kg 3-20, route oral
Mus musculus [14] = experiment: Anti-morphine activity against the morphine-induced Straub''s tail reaction in mice expressed as % inhibition at 25 mg/kg peroral administration; format: functional; conditions: route oral; outline: as §1
[15] = Ratio of the muscle relaxant action to antifighting effect; format: functional; outline: as §3

SMILES	inhibition in vivo at 25 mg/kg (Mus musculus [1])	inhibition in vivo at 25 mg/kg (Mus musculus [2])	also measured
FC(F)(F)c1cccc(N2CCN(CCCOc3ccc4c(c3)CCC4)CC2)c1	0%	73%	
Oc1cc2c(cc1OCCCN1CCN(c3ccc(F)cc3)CC1)CCC2	25%	0%	
c1ccc(C2CCc3ccc(OCCCN4CCN(c5ccccc5)CC4)cc32)cc1 (stereo not given)	0%	34%	
CCC1CCc2ccc(OCCCN3CCN(c4ccc(F)cc4)CC3)cc21 (stereo not given)	67%	44%	
Fc1cccc(N2CCN(CCCCOc3ccc4c(c3)CCC4)CC2)c1	15%	17%	
Clc1cc(Cl)cc(N2CCN(CCCOc3ccc4c(c3)CCC4)CC2)c1	0%	0%	
Cl.Cl.Cl.Clc1ccccc1N1CCN(CCCCOc2ccc3c(c2)CCC3)CC1	85%	42%	ED50 (Mus musculus [3]): 14.5 mg/kg; ED50 (Mus musculus [4]): 30 mg/kg
COc1ccc(N2CCN(CCCOc3ccc4c(c3)CCC4)CC2)cc1	60%	37%	
O=[N+]([O-])c1cc2c(cc1OCCCN1CCN(c3ccc(F)cc3)CC1)CCC2	58%	28%	
O=[N+]([O-])c1ccc(N2CCN(CCCCOc3ccc4c(c3)CCC4)CC2)cc1	0%	22%	
Clc1ccc(N2CCN(CCCOc3ccc4c(c3)CCC4)CC2)cc1	43%	58%	
c1ccc(N2CCN(CCCCCOc3ccc4c(c3)CCC4)CC2)cc1	27%	25%	
Clc1cccc(N2CCN(CCCCOc3ccc4c(c3)CCC4)CC2)c1	37%	0%	
COc1ccccc1N1CCN(CCCOc2ccc3c(c2)CCC3)CC1	0%	19%	
CN1C(=O)CN=C(c2ccccc2)c2cc(Cl)ccc21 [DIAZEPAM]			ED50 (Mus musculus [3]): 1.6 mg/kg; Delta t (Mus musculus [5]): -0.1; ED50 (Mus musculus [4]): 1.2 mg/kg; ED50 (Rattus norvegicus [6]): > 30 mg/kg; ED50 (Mus musculus [7]): > 30 mg/kg; ED50 (Mus musculus [8]): 4.8 mg/kg
Cl.Cl.O=[N+]([O-])c1ccccc1N1CCN(CCCCOc2ccc3c(c2)CCC3)CC1	42%	54%	ED50 (Mus musculus [3]): 25.8 mg/kg; ED50 (Mus musculus [4]): 23 mg/kg
Cl.Cl.Cl.Fc1ccc(N2CCN(CCCOc3cc4c(cc3Cl)CCC4)CC2)cc1	83%	100%	ED50 (Mus musculus [3]): 14.3 mg/kg; ED50 (Mus musculus [4]): 11.5 mg/kg
Cl.Cl.Fc1ccc(N2CCN(CCCCOc3cc4c(cc3F)CCC4)CC2)cc1	83%	90%	ED50 (Mus musculus [3]): 14.4 mg/kg; ED50 (Mus musculus [4]): 10.2 mg/kg
COc1cc2c(cc1OCCCN1CCN(c3ccccc3)CC1)CCC2	50%	65%	
Cl.Cl.Fc1cc2c(cc1OCCCN1CCN(c3ccccc3)CC1)CCC2	100%	89%	ED50 (Rattus norvegicus [6]): > 100 mg/kg; LD50 [9]: > 2000 mg/kg; ED50 (Rattus norvegicus [10]): 9.3 mg/kg; Delta t (Mus musculus [11]): -2.9 °C; Ratio [12]: 5; ED50 (Mus musculus [7]): > 100 mg/kg
O=[N+]([O-])c1ccccc1N1CCN(CCCOc2ccc3c(c2)CCC3)CC1	8%	43%	
CC(=O)c1ccc(N2CCN(CCCOc3ccc4c(c3)CCC4)CC2)cc1	13%	0%	
c1ccc(N2CCN(CCOc3ccc4c(c3)CCC4)CC2)cc1	0%	17%	
COc1cc2c(cc1OCCCN1CCN(c3ccc(F)cc3)CC1)CCC2	100%	100%	
Fc1ccc(N2CCN(CCCOc3cccc4c3CCC4)CC2)cc1	5%	25%	
Fc1cc2c(cc1OCCCN1CCN(c3cccc(C(F)(F)F)c3)CC1)CCC2	0%	20%	
Clc1ccccc1N1CCN(CCCOc2ccc3c(c2)CCC3)CC1	40%	42%	

SMILES	inhibition in vivo at 25 mg/kg (Mus musculus [1])	inhibition in vivo at 25 mg/kg (Mus musculus [2])	also measured
Fc1ccc(N2CCN(CCCCCOc3ccc4c(c3)CCC4)CC2)cc1	58%	71%	
Clc1ccc(N2CCN(CCCOc3cc4c(cc3Cl)CCC4)CC2)cc1	33%	36%	
Fc1ccc(N2CCN(CCCCOc3ccc4c(c3)CCC4)CC2)cc1	70%	100%	
O=[N+]([O-])c1cc2c(cc1OCCCN1CCN(c3ccccc3)CC1)CCC2	67%	24%	
CNC1=Nc2ccc(Cl)cc2C(c2ccccc2)=[N+]([O-])C1 [CHLORDIAZEPOXIDE]			Delta t (Mus musculus [5]): 0.2; ED50 (Rattus norvegicus [6]): > 30 mg/kg; LD50 [9]: 700 mg/kg; ED50 (Mus musculus [7]): > 30 mg/kg; ED50 (Mus musculus [8]): 8 mg/kg
Cl.Cl.c1ccc(N2CCN(CCCOc3ccc4c(c3)CCC4)CC2)cc1	85%		Delta t (Mus musculus [5]): -2.3 °C; ED50 (Rattus norvegicus [6]): > 100 mg/kg; LD50 [9]: > 1500 mg/kg; ED50 (Rattus norvegicus [13]): 11.7 mg/kg; inhibition in vivo at 25 mg/kg (Mus musculus [14]): 89%; ED50 (Mus musculus [7]): > 100 mg/kg; Ratio [15]: 2.18
Cc1cc2c(cc1OCCCN1CCN(c3ccc(F)cc3)CC1)CCC2	50%	31%	
Clc1cc(Cl)cc(N2CCN(CCCCOc3ccc4c(c3)CCC4)CC2)c1	0%	0%	
Oc1cc2c(cc1OCCCN1CCN(c3ccccc3)CC1)CCC2	17%	0%	
Fc1ccc(N2CCN(CCOc3ccc4c(c3)CCC4)CC2)cc1	40%	0%	
COc1ccc(N2CCN(CCCCOc3ccc4c(c3)CCC4)CC2)cc1	17%	14%	
Oc1cc2c(cc1OCCCN1CCN(c3cccc(Cl)c3)CC1)CCC2	0%	29%	
Fc1ccc(N2CCN(CCCOc3cc4c(cc3F)CCC4)CC2)cc1	100%	97%	
Clc1ccc(N2CCN(CCCCOc3ccc4c(c3)CCC4)CC2)cc1	31%	33%	
Fc1cccc(N2CCN(CCCOc3ccc4c(c3)CCC4)CC2)c1	19%	42%	
Clc1cccc(N2CCN(CCCOc3ccc4c(c3)CCC4)CC2)c1	83%	83%	
FC(F)(F)c1cccc(N2CCN(CCCCCOc3ccc4c(c3)CCC4)CC2)c1	33%	66%	
O=[N+]([O-])c1ccc(N2CCN(CCCOc3ccc4c(c3)CCC4)CC2)cc1	0%	26%	
Fc1ccc(N2CCN(CCCOc3ccc4c(c3)C(c3ccccc3)CC4)CC2)cc1 (stereo not given)	17%	32%	
Fc1cc2c(cc1OCCCN1CCN(c3cccc(Cl)c3)CC1)CCC2	92%	92%	
Cl.Cl.FC(F)(F)c1cccc(N2CCN(CCCCOc3ccc4c(c3)CCC4)CC2)c1	8%	100%	ED50 (Mus musculus [4]): 12.5 mg/kg
c1ccc(N2CCN(CCCOc3cccc4c3CCC4)CC2)cc1	0%	33%	
COc1ccccc1N1CCN(CCCCOc2ccc3c(c2)CCC3)CC1	33%	42%	
c1ccc(N2CCN(CCCCOc3ccc4c(c3)CCC4)CC2)cc1	75%	50%	
Fc1cc2c(cc1OCCCCN1CCN(c3ccccc3)CC1)CCC2	33%	79%	
COc1cc2c(cc1OCCCN1CCN(c3cccc(Cl)c3)CC1)CCC2.Cl.Cl.Cl	67%	98%	ED50 (Mus musculus [3]): 15.9 mg/kg; ED50 (Mus musculus [4]): 11.3 mg/kg
Cl.Cl.Cl.Clc1cc2c(cc1OCCCN1CCN(c3ccccc3)CC1)CCC2	58%	82%	ED50 (Mus musculus [3]): 21 mg/kg; ED50 (Mus musculus [4]): 22 mg/kg
